According to publication PMC5403476 (International Journal of Molecular Medicine, 2017):
Residues, ends and D or L forms follow the SMILES beside them.

Experiments:
Format in all cases: cell-based, human
EA.hy926 cells = assay: Cell viability by MTT assay; conditions: 62.5, 125 and 250 µM, up to 250 µM; presence or absence of Ang II (1 µM); 24 h
Procedure, shortened: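 EA.hy926 cells were grown in DMEM with 10% FBS, penicillin and streptomycin at 37°C in 5% CO2. Cells were treated with Ang II (1 µM) plus test compound (62.5, 125 or 250 µM) for 24 h at 37°C, then with MTT for 4 h. Plates were spun and formazan was dissolved in DMSO, read at 540 nm. Data are mean ± SD of at least 3 experiments, compared by unpaired t-test.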

[1] = test system: JNK phosphorylation in EA.hy926 cells; assay: Phosphorylation of JNK by western blot; conditions: 30 min
Procedure, shortened: (§1)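 Ang II-stimulated EA.hy926 cells were lysed for 60 min in Tris/EDTA/NP-40 buffer with phosphatase and protease inhibitors, and protein was measured by BCA. Each lane took 40 µg protein on SDS-PAGE, transferred to nitrocellulose and blocked 2 h in 5% milk/TBS-T. Primary antibodies (1:1,000) were applied overnight at 4°C and secondaries at 1:3,000, with ECL detection and densitometry. Data are mean ± SD, at least 3 experiments.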

[2] = test system: p38 MAPK phosphorylation in EA.hy926 cells; assay: Phosphorylation of p38 MAPK by western blot; conditions: 30 min
Procedure, shortened: as §1

[3] = test system: ET-1 expression in Ang II-stimulated EA.hy926 cells; assay: ET-1 expression by western blot; conditions: 24 h
Procedure, shortened: as §1

[4] = test system: ERK phosphorylation in EA.hy926 cells; assay: Phosphorylation of ERK by western blot; conditions: 30 min
Procedure, shortened: as §1

[5] = test system: NO production in Ang II-stimulated EA.hy926 cells; assay: NO production; conditions: Ang II alone (1 µM, 24 h), compared with the untreated cells
Procedure, shortened: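 EA.hy926 cells were incubated with test compound and Ang II for 24 h. Nitrite in the medium was taken as the NO indicator. Medium was mixed 1:1 with Griess reagent (1% sulfanilamide, 0.1% naphthylethylenediamine dihydrochloride in 2.5% phosphoric acid) for 10 min at room temperature and read at 540 nm, with fresh medium as blank. Data are mean ± SD, at least 3 experiments.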

[6] = test system: intracellular ROS in Ang II-stimulated EA.hy926 cells; assay: Intracellular ROS generation; conditions: Ang II alone (1 µM, 30 min), compared with the untreated cells
Procedure, shortened: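 Cells were seeded for 24 h, then pre-treated with test compound for 30 min. Ang II (1 µM) was added for a further 30 min at 37°C. Cells were loaded with 40 µM carboxy-DCFH-DA, and DCF fluorescence plus DAPI were imaged by fluorescence microscopy.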

[7] = test system: iNOS expression in Ang II-stimulated EA.hy926 cells; assay: iNOS expression by western blot; conditions: 24 h
Procedure, shortened: as §1

Compound	cytotoxic effect (MTT) (EA.hy926 cells)	phosphorylated JNK, Ang II alone [1]	phosphorylated p38 MAPK, Ang II alone [2]	ET-1 expression, Ang II alone [3]	phosphorylated ERK, Ang II alone [4]	NO generation, Ang II alone [5]	ROS fluorescence intensity, Ang II alone [6]	iNOS expression, Ang II alone [7]
CSCC[C@H](NC(=O)[C@@H](N)[C@@H](C)O)C(=O)N[C@@H](CCC(=O)O)C(=O)N1CCC[C@H]1C(=O)NCC(=O)N[C@@H](CCCCN)C(=O)N1CCC[C@H]1C(=O)O [purified peptide, Thr-Met-Glu-Pro-Gly-Lys-Pro] (H-TMEPGKP-OH)	No significant toxic effects							
angiotensin II (DRVYIHPF; Angiotensin-2; UniProt P01019 25-32, looked up) [Ang II]		elevated	elevated	markedly increased	elevated	markedly induced NO generation	increased markedly	markedly increased
